ChEMBL document CHEMBL4765368, “Structure guided design and synthesis of furyl thiazolidinedione derivatives as inhibitors of GLUT 1 and GLUT 4, and evaluation of their anti-leukemic potential” (Eur J Med Chem, 2020)
The source made the active and inactive calls. The calls are words filed in the database; no cut-off is given here.

Key:
[1] = molecular target: Histone deacetylase 4 (Homo sapiens) (UniProt P56524); assay: (§1) Inhibition of recombinant human N-terminal GST-tagged HDAC4 (627 to end residues) expressed in baculovirus infected Sf9 insect cells assessed as residual activity at 50 uM using Boc-Lys(trifluoroacetyl)-AMC as substrate preincubated for 60 mins followed by substrate addition and measured after 60 mins by fluorescence assay relative to control; settings: time 120.0 min
[2] = molecular target: T1, Solute carrier family 2, facilitated glucose transporter member 5 (Homo sapiens) (UniProt P22732); assay: Inhibition of transport activity of human GLUT5 expressed in hexose transporter deficient VW4000 yeast cells assessed as reduction in transporter-mediated [14C]-fructose uptake into cells at 100 uM measured after 10 mins by scintillation counting method; type: cell-based
T1 sequence (whole entry): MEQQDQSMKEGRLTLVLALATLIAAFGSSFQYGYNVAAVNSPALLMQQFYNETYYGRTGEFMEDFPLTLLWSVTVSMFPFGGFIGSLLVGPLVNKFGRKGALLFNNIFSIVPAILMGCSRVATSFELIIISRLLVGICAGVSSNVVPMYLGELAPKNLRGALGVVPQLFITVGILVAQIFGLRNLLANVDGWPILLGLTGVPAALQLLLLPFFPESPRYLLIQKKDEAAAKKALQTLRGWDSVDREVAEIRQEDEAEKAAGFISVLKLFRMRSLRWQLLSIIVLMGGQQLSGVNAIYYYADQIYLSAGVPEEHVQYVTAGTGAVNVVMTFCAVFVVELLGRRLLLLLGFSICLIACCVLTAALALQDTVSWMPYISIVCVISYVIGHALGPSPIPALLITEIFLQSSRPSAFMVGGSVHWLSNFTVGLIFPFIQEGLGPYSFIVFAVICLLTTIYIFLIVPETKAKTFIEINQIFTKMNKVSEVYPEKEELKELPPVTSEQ
Outline: (§2)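 The hxt0 yeast strain expressing one human GLUT was grown at 30 °C and resuspended in PBS pH 7.4 at OD600 ~10. Uptake was started with 14C-glucose at 5 mM final (GLUT1, GLUT4) or 14C-fructose at 10 mM final (GLUT5). It was quenched after 10 min with ice-cold 0.1 M KPi/0.1 M LiCl pH 5.5, filtered and counted by scintillation. Compound at 100 μM with 1% DMSO; DMSO control and phloretin 200 μM (GLUT1/4) or MSNBA 100 μM (GLUT5) as references. Triplicates.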

[3] = molecular target: T2, Histone deacetylase 8 (Homo sapiens) (UniProt Q9BY41); assay: as §1, with “His6/SUMO-tagged HDAC8” for “N-terminal GST-tagged HDAC4 (627 to end residues)”, “Escherichia coli (BL21) DE3 pLysS” for “baculovirus infected Sf9 insect cells”; settings: time 120.0 min
T2 sequence (whole entry): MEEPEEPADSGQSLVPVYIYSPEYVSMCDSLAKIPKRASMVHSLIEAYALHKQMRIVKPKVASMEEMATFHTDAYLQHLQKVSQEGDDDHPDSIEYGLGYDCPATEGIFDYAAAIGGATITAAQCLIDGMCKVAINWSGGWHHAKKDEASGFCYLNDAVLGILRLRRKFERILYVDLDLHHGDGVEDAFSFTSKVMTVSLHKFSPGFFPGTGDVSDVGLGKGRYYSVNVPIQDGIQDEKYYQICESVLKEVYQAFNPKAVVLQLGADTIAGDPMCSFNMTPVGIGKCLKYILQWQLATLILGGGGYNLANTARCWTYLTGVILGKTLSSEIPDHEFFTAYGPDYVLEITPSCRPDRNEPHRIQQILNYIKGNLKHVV
Outline: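 20 μM Boc-Lys(trifluoroacetyl)-AMC was then added for 60 min at 30 °C, the reaction stopped with 1.7 μM SATFMK and developed with 0.4 mg/ml trypsin, and AMC fluorescence read at Ex 350/Em 450 nm. Triplicates; percent relative activity.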

[4] = molecular target: T3, Histone deacetylase 8 (Homo sapiens, UniProt Q9BY41); assay: Inhibition of recombinant human His6/SUMO-tagged HDAC8 expressed in Escherichia coli (BL21) DE3 pLysS using Boc-Lys(trifluoroacetyl)-AMC as substrate preincubated for 60 mins followed by substrate addition and measured after 60 mins by fluorescence assay
T3 sequence (Q9BY41 whole entry): T2 sequence (whole entry)

[5] = system: KCL-22; assay: Cytotoxicity against human KCL-22 cells assessed as reduction in cell viability measured after 48 hrs by Hoechst 33342/propidium iodide staining based imaging analysis; type: functional
Outline: (§3)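 Cells were seeded at 10,000 per well (HS-27 at 3,000) in 10% FBS RPMI (leukemic lines) or DMEM (MDA-MB-231, HS-27). Compound in DMSO (1% v/v final) at 0.5–100 µM for 48 h. Hoechst 33342 and PI were added 2 h before automated imaging; dead cells were co-stained. Quadruplicates. CC50 was taken by linear interpolation between the two concentrations nearest 50% death.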

[6] = system: CCRF-CEM; assay: Cytotoxicity against human CCRF-CEM cells assessed as reduction in cell viability measured after 48 hrs by Hoechst 33342/propidium iodide staining based imaging analysis; type: functional; outline: as §3
[7] = system: K562; assay: Cytotoxicity against human K562 cells assessed as reduction in cell viability measured after 48 hrs by Hoechst 33342/propidium iodide staining based imaging analysis; type: functional; outline: as §3
[8] = molecular target: T4, Solute carrier family 2, facilitated glucose transporter member 1 (Homo sapiens, UniProt P11166); assay: Inhibition of transport activity of human GLUT1 expressed in hexose transporter deficient VW4000fgy1 yeast cells assessed as reduction in transporter-mediated [14C]-hexose uptake into cells measured after 10 mins by scintillation counting method; type: cell-based
T4 sequence (P11166 whole entry): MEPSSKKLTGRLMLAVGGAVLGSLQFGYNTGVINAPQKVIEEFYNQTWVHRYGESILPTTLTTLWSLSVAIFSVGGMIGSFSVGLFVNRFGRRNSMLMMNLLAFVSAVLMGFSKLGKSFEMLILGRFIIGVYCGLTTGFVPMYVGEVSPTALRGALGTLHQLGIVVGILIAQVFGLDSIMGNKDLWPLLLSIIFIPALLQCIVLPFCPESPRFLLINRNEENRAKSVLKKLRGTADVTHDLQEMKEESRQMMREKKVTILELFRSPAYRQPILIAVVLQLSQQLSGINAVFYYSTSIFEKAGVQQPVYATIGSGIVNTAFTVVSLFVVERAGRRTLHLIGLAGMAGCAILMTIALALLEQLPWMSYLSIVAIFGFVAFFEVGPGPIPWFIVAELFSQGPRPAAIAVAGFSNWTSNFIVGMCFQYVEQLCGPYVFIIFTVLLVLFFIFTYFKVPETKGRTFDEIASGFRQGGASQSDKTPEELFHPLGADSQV
Outline: (§4)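 GLUT1 (VW4000fgy1) or GLUT4 (VW4000fgy1erg4) hxt0 yeast were grown on maltose and then glucose and resuspended in PBS pH 7.4 at OD600 ~10. Compound was used at 0.1–100 μM, final 1% DMSO. Uptake of 5 mM 14C-glucose over 10 min was stopped with ice-cold quench buffer, filtered and counted by scintillation. IC50 was taken from dose-response curves of three independent measurements.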

[9] = molecular target: T5, Solute carrier family 2, facilitated glucose transporter member 1 (Homo sapiens) (UniProt P11166); assay: Inhibition of transport activity of human GLUT1 expressed in hexose transporter deficient VW4000fgy1 yeast cells assessed as reduction in transporter-mediated [14C]-hexose uptake into cells at 100 uM measured after 10 mins by scintillation counting method relative to control; type: cell-based; outline: as §2
T5 sequence (whole entry): T4 sequence (P11166 whole entry)

[10] = molecular target: T6, Solute carrier family 2, facilitated glucose transporter member 4 (Homo sapiens) (UniProt P14672); assay: Inhibition of transport activity of human GLUT4 expressed in hexose transporter deficient […] erg4 yeast cells assessed as reduction in transporter-mediated [14C]-hexose uptake into cells at 100 uM measured after 10 mins by scintillation counting method relative to control; type: cell-based; outline: as §2
T6 sequence (whole entry): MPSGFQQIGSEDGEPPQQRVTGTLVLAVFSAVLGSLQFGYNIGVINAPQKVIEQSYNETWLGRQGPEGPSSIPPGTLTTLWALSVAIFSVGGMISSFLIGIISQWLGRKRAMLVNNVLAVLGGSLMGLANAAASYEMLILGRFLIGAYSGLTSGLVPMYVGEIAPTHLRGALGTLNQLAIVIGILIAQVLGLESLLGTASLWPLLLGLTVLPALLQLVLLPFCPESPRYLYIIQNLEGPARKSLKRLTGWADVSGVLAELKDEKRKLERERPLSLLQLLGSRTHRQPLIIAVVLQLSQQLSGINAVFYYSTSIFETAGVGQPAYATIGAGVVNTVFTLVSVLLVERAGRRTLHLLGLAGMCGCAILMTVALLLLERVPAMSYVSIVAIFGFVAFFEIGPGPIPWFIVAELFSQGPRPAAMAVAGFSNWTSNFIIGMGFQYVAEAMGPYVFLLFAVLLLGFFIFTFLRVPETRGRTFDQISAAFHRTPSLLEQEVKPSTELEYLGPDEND

[11] = molecular target: T7, Solute carrier family 2, facilitated glucose transporter member 4 (Homo sapiens, UniProt P14672); assay: Inhibition of transport activity of human GLUT4 expressed in hexose transporter deficient W4000fgy1 erg4 yeast cells assessed as reduction in transporter-mediated [14C]-hexose uptake into cells measured after 10 mins by scintillation counting method; type: cell-based; outline: as §4
T7 sequence (P14672 whole entry): T6 sequence (whole entry)

Sequence of Histone deacetylase 4 (Homo sapiens) (P56524 whole entry): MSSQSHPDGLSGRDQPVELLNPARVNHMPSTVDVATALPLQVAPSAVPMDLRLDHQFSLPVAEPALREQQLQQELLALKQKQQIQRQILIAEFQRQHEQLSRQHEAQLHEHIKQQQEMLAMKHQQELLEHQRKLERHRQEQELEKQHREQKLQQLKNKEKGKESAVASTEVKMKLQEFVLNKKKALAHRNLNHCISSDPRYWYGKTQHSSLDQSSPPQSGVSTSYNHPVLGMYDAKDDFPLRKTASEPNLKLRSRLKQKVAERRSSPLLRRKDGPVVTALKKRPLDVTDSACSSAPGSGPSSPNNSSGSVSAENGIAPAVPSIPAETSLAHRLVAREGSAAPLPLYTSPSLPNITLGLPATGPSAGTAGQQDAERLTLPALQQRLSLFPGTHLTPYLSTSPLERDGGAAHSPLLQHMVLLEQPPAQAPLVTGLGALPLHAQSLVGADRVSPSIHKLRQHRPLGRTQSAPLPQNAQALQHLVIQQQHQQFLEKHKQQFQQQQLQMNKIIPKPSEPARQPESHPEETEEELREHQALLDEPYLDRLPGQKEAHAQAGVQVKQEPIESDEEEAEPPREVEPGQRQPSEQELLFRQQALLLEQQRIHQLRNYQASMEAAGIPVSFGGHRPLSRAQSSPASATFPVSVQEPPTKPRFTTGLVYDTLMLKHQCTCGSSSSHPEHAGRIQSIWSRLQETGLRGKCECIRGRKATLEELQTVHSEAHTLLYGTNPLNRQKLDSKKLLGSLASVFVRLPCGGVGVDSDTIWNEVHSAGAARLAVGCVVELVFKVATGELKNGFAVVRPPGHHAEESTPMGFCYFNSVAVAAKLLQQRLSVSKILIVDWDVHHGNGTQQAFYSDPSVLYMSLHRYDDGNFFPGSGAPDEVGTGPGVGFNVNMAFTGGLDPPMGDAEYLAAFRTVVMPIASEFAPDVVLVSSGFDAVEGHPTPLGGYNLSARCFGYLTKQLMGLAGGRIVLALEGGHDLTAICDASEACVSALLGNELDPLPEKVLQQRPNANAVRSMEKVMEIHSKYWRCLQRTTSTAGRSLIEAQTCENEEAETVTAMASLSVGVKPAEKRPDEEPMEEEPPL

Row | SMILES | Activity [1] | inhibition [2] | Activity [3] | IC50 [4] | IC50 [8] | inhibition [9] | inhibition [10] | IC50 [11] | CC50 [5] | CC50 [6] | CC50 [7]
1 | O=C(CN1C(=O)S/C(=C/c2ccco2)C1=O)Nc1ccc(Br)cc1F | > 50% | inactive | > 50% |  |  |  |  |  |  |  | 
2 | O=C(CN1C(=O)S/C(=C/c2ccco2)C1=O)Nc1ccc([N+](=O)[O-])cc1 | > 50% | inactive | 17% | 13 µM |  |  |  |  |  |  | 
3 | COc1ccc(NC(=O)CN2C(=O)S/C(=C/c3ccco3)C2=O)cc1 | > 50% | inactive | > 50% |  |  |  |  |  |  |  | 
4 | O=C(CN1C(=O)S/C(=C/c2ccco2)C1=O)Nc1ccc(Br)cc1 | > 50% | inactive | > 50% |  |  |  |  |  | 98.2 µM | 81 µM | 94 µM
5 | O=C(CN1C(=O)S/C(=C/c2ccco2)C1=O)Nc1ccccn1 | > 50% | inactive | > 50% |  |  |  |  |  |  |  | 
6 | Cc1cccc2sc(NC(=O)CN3C(=O)S/C(=C/c4ccco4)C3=O)nc12 | > 50% | inactive | > 50% |  | 72 µM | > 50% | > 50% | 123 µM | 97 µM | 96.8 µM | 97.1 µM
7 | Cc1ccc(NC(=O)CN2C(=O)S/C(=C/c3ccco3)C2=O)cc1 | > 50% | inactive | > 50% |  |  |  |  |  | > 100 µM | 102 µM | > 100 µM
8 | Cc1c(NC(=O)CN2C(=O)S/C(=C/c3ccco3)C2=O)c(=O)n(-c2ccccc2)n1C | > 50% | inactive | > 50% |  |  |  |  |  |  |  | 
9 | O=C(CN1C(=O)S/C(=C/c2ccco2)C1=O)Nc1nccs1 | > 50% | inactive | > 50% |  |  |  |  |  |  |  | 
10 | Cc1cc(NC(=O)CN2C(=O)S/C(=C/c3ccco3)C2=O)no1 | > 50% | inactive | > 50% |  |  |  |  |  | > 100 µM | > 100 µM | 98.6 µM
11 | O=C(CN1C(=O)S/C(=C/c2ccco2)C1=O)Nc1ccc(Oc2ccccc2)cc1 | > 50% | inactive | > 50% |  |  |  |  |  |  |  | 
12 | O=C(CN1C(=O)S/C(=C/c2ccco2)C1=O)Nc1ccc(F)cc1F | > 50% | inactive | > 50% |  |  |  |  |  |  |  | 
13 | O=C(CN1C(=O)S/C(=C/c2ccco2)C1=O)Nc1c(F)cc(Br)cc1F | > 50% | inactive | > 50% |  |  |  |  |  |  |  | 

Second part, led by results:

Row | Activity [1] | inhibition [2] | Activity [3] | IC50 [4] | IC50 [8] | inhibition [9] | inhibition [10] | IC50 [11] | SMILES | CC50 [5] | CC50 [6] | CC50 [7]
14 | > 50% | inactive | > 50% |  |  |  |  |  | O=C(CN1C(=O)S/C(=C/c2ccco2)C1=O)Nc1ccccc1 |  |  | 
15 | > 50% | inactive | > 50% |  |  |  |  |  | O=C(CN1C(=O)S/C(=C/c2ccco2)C1=O)Nc1cccc(F)c1 |  |  | 
16 | > 50% | inactive | > 50% |  |  |  |  |  | O=C(CN1C(=O)S/C(=C/c2ccco2)C1=O)Nc1cc(C(F)(F)F)ccc1Cl |  |  | 
17 | > 50% | inactive | > 50% |  |  |  |  |  | O=C(CN1C(=O)S/C(=C/c2ccco2)C1=O)Nc1ccc(Cl)cc1C(F)(F)F | > 100 µM | 79.9 µM | > 100 µM
18 | > 50% | inactive | > 50% |  |  |  |  |  | O=C(CN1C(=O)S/C(=C/c2ccco2)C1=O)Nc1ccccc1F |  |  | 
19 | > 50% | inactive | > 50% |  |  |  |  |  | O=C(CN1C(=O)S/C(=C/c2ccco2)C1=O)Nc1cccc(C(F)(F)F)c1 |  |  | 
20 | > 50% | inactive | > 50% |  |  |  |  |  | O=C(CN1C(=O)S/C(=C/c2ccco2)C1=O)Nc1ccc(F)cc1 |  |  | 
21 | > 50% | inactive | > 50% |  |  |  |  |  | Cc1ccc(NC(=O)CN2C(=O)S/C(=C/c3ccco3)C2=O)cc1Cl |  |  | 
22 | > 50% |  | > 50% |  |  |  |  |  | O=C(CN1C(=O)S/C(=C/c2ccco2)C1=O)Nc1ccc(Br)c(Br)c1 |  |  | 
